Here are results for two compounds from ChEMBL document CHEMBL4024769, “Synthesis and Investigation of Photophysical and Biological Properties of Novel S-Containing Bacteriopurpurinimides” (J Med Chem, 2017).

Data set [1] is described as follows: Phototoxicity against mouse S37 cells implanted in F1 mouse assessed as tumor growth inhibition at 2.5 mg/kg, iv preincubated for 30 mins with subsequent 150 J/cm2 irradiation measured on day 20 post irradiation relative to control. The conditions noted are these: S37, light or radiation study, read-out: TGI. Type of data set: functional. The procedure, abridged: (§1)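 S37 sarcoma mice treated on day 7 of tumor growth with compound iv; tumors 140–160 mm3 beforehand, droperidol 0.25 mg ip as anesthetic. LED irradiation at 800 ± 21 nm, 100 mW/cm2, 150 J/cm2, given 15 or 30 min after dosing. Controls got iv 0.9% NaCl. Volume = d1×d2×d3×0.52; TGI = […]×100%.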

Data set [2] is described as follows: Phototoxicity against mouse S37 cells implanted in F1 mouse assessed as tumor growth inhibition at 2.5 mg/kg, iv preincubated for 30 mins with subsequent 150 J/cm2 irradiation measured on day 8 post irradiation relative to control. It is filed as functional. The following applies: S37, light or radiation study, read-out: TGI. The procedure, abridged:
as §1

For a further data set, the system named is Mus musculus. Nature of the data set: Toxicity in F1 mouse implanted with mouse S37 cells at 2.5 mg/kg, iv preincubated for 15 to 30 mins with subsequent 150 J/cm2 irradiation measured up to 16 days post irradiation. Type of data set: organism-based. The following applies: in vivo, 384 h. The procedure, abridged: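 F1 mice bearing S37 sarcoma (140−160 mm3) were treated on day 7 of tumour growth with 2.5 or 5.0 mg/kg iv; controls received iv 0.9% NaCl. Animals were anaesthetised with droperidol 0.25 mg/animal ip. LED irradiation (800 ± 21 nm, 100 mW/cm2, 150 J/cm2) followed 15 or 30 min after dosing. Tumour volume was calculated as d1×d2×d3×0.52, with TGI computed versus controls. Tumour-free animals were followed for 90 d.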

Data set [3] can be described thus: Drug distribution in mouse S37 cell cytoplasm at 1 uM for 4 hrs by laser scanning confocal microscopic analysis. Type of data set: ADME. The procedure, abridged:
(§2)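 Mouse sarcoma S37 cells exposed to 1 μM photosensitizer for 4 h, then imaged by laser scanning confocal microscopy with a 63×/1.46 oil objective. Excitation 543 nm at 10 μW; emission collected above 655 nm on an APD detector. Intracellular localization judged against transmitted-light images.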

Data set [4] is described as follows: Phototoxicity against mouse S37 cells implanted in F1 mouse assessed as tumor growth inhibition at 2.5 mg/kg, iv preincubated for 30 mins with subsequent 150 J/cm2 irradiation measured on day 11 post irradiation relative to control. It is filed as functional. The following applies: S37, light or radiation study, read-out: TGI. The procedure, abridged: as §1

Data set [5] can be described thus: Drug uptake in liver tumor of F1 mouse implanted with mouse S37 cells assessed as normalized fluorescence at 2.5 mg/kg, iv measured up to 24 hrs post injection in presence of He-Ne laser radiation by local fluorescence spectroscopic analysis. The conditions noted are these: in vivo. Type of data set: ADME, organism-based. The procedure, abridged:
(§3)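 Single iv dose of 2.5 mg/kg given to F1 mice bearing S37 sarcoma. Skin, muscle, liver, kidney, spleen and tumor taken from three animals each at 0.25, 0.5, 2, 4 and 24 h and read ex vivo by contact local fluorescence spectroscopy. He–Ne 632.8 nm excitation; 640–900 nm integral normalized to backscattered laser signal (FN).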

Data set [6] can be described thus: Drug uptake in kidney tumor of F1 mouse implanted with mouse S37 cells assessed as normalized fluorescence at 2.5 mg/kg, iv measured after 24 hrs post injection in presence of He-Ne laser radiation by local fluorescence spectroscopic analysis. The conditions noted are these: in vivo. It is filed as ADME, organism-based. The procedure, abridged:
as §3

The nature of data set [7]: Phototoxicity against mouse S37 cells implanted in F1 mouse assessed as tumor growth inhibition at 2.5 mg/kg, iv preincubated for 30 mins with subsequent 150 J/cm2 irradiation measured on day 15 post irradiation relative to control. Type of data set: functional. The conditions noted are these: S37, light or radiation study, read-out: TGI. The procedure, abridged: as §1

Data set [8] is described as follows: Drug uptake in kidney tumor of F1 mouse implanted with mouse S37 cells assessed as normalized fluorescence at 2.5 mg/kg, iv measured up to 24 hrs post injection in presence of He-Ne laser radiation by local fluorescence spectroscopic analysis. It is filed as ADME, organism-based. The conditions noted are these: in vivo. The procedure, abridged:
as §3

The nature of data set [9]: Dark toxicity against mouse S37 cells assessed as cell growth inhibition up to 15 uM after 24 hrs by MTT assay. Type of data set: cell-based. The following applies: s37, 24 h. The procedure, abridged: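 S37 mouse sarcoma cells in DMEM with 2 mM L-glutamine and 10% FBS, 37 °C, 5% CO2. Compound added 24 h after plating and kept without irradiation for 24 h in the dark. Survival scored visually and by MTT colorimetry.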

The nature of data set [10]: Drug distribution in mouse S37 cell membrane at 1 uM for 4 hrs by laser scanning confocal microscopic analysis. It is filed as ADME, cell-based. The procedure, abridged:
as §2

Data set [11] can be described thus: Drug distribution in mouse S37 cell nuclear membrane at 1 uM for 4 hrs by laser scanning confocal microscopic analysis. It is filed as ADME. The procedure, abridged: as §2
Data set [12] is described as follows: Drug uptake in spleen tumor of F1 mouse implanted with mouse S37 cells assessed as normalized fluorescence at 2.5 mg/kg, iv measured up to 24 hrs post injection in presence of He-Ne laser radiation by local fluorescence spectroscopic analysis. The conditions noted are these: in vivo. Type of data set: ADME, organism-based. The procedure, abridged:
as §3

Data set [13] is described as follows: Drug uptake in tumor of F1 mouse implanted with mouse S37 cells at 2.5 mg/kg, iv measured after 24 hrs in presence of He-Ne laser radiation by local fluorescence spectroscopic analysis. It is filed as ADME, organism-based, Neoplasm. The following applies: in vivo. The procedure, abridged: as §3
Data set [14] in a line: Drug uptake in skin tumor of F1 mouse implanted with mouse S37 cells assessed as normalized fluorescence at 2.5 mg/kg, iv measured up to 24 hrs in presence of He-Ne laser radiation by local fluorescence spectroscopic analysis. Type of data set: ADME, organism-based. The conditions noted are these: in vivo. The procedure, abridged:
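S37 sarcoma-bearing immunocompetent F1 mice (18−22 g) given PS 2.5 mg/kg iv. Animals sacrificed at 0.25, 0.5, 2, 4 and 24 h, with three animals per time point. Skin, tumor and organ samples were read ex vivo by contact local fluorescence spectroscopy under He−Ne 632.8 nm excitation. Integrated 640−900 nm emission was normalized to the backscattered laser signal to give FN.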

Data set [15] is described as follows: Phototoxicity against mouse S37 cells implanted in F1 mouse assessed as tumor growth inhibition at 2.5 mg/kg, iv preincubated for 30 mins with subsequent 150 J/cm2 irradiation measured on day 18 post irradiation relative to control. The following applies: S37, light or radiation study, read-out: TGI. It is filed as functional. The procedure, abridged:
as §1

A short description of data set [16]: Drug distribution in mouse S37 cell cytoplasmic vesicles at 1 uM for 4 hrs by microspectroscopy. It is filed as ADME.
The nature of data set [17]: Phototoxicity against rat Sarcoma M1 cells implanted in rat assessed as volume of tumor necrotic zones at 2.5 mg/kg, ip administered as single dose on day 11 after inoculation followed by 300 J/cm2 irradiation after 2.5 to 3 hrs measured on day 12 post photodynamic therapy (reference value: 44 +/- 3%). Type of data set: functional. The procedure, abridged: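 Rat M1 sarcoma was implanted subcutaneously in the left thigh, with randomisation on day 10. A single 2.5 mg/kg ip dose was given on day 11, then 810 nm laser (0.51 W/cm2, 300 J/cm2, 10 min) after 2.5−3 h. Tumours were sectioned on days 1, 3 and 12 after PDT (controls days 12, 14, 23), five animals per point. Parenchyma and necrotic zone volumes were estimated on hematoxylin and eosin staining.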

Data set [18] is described as follows: Drug uptake in tumor of F1 mouse implanted with mouse S37 cells at 2.5 mg/kg, iv measured after 2 hrs in presence of He-Ne laser radiation by local fluorescence spectroscopic analysis. The conditions noted are these: in vivo. It is filed as ADME, organism-based, Neoplasm. The procedure, abridged: as §3
Data set [19] is described as follows: Drug distribution in mouse S37 cell cytoplasmic vesicles at 1 uM for 4 hrs by laser scanning confocal microscopic analysis. Type of data set: ADME. The procedure, abridged:
as §2

`CCCO/N=C(\C)c1c(C)c2cc3nc(c4c5[nH]c(cc6nc(cc1[nH]2)[C@@H](C)[C@@H]6CC)c(C)c5C(=O)N(OCCC)C4=O)[C@H](CCC(=O)NCCSSCCNC(=O)CC[C@@H]1c2nc(cc4[nH]c(cc5nc(cc6[nH]c7c2C(=O)N(OCCC)C(=O)c7c6C)[C@H](CC)[C@H]5C)c(/C(C)=N/OCCC)c4C)[C@H]1C)[C@H]3C`: the inhibition in vivo at 2.5 mg/kg turned out to be 75.5% in data set [1]; 100% in data set [2]; 97.4% in data set [4]; 93.9% in [7]; 88% in data set [15]. Moreover, the figures for the Activity result (in the data set with Mus musculus; in [9]; in [17]) were “Non-Toxic”, “Non-Toxic” and 71%, respectively. For the same compound, the Drug uptake entry is listed as “Not Active” in [3]; “Active” in data set [5]; “Active” in [6]; “Active” in data set [8]; “Not Active” in [10]; “Not Active” in [11]. The Drug uptake entry in [12] is given as “Active”; in data set [13], “Not Active”; in data set [16], “Active”; in data set [18] it was “Active”; in data set [19], “Active”. For the same compound, the Flu intensity in data set [14] worked out at 2 RU.
For the compound `CCCO/N=C(\C)c1c(C)c2cc3nc(c4c5[nH]c(cc6nc(cc1[nH]2)[C@H](C)[C@H]6CC)c(C)c5C(=O)N(OCCC)C4=O)[C@@H](CCC(=O)OC)[C@@H]3C`, the inhibition in vivo at 2.5 mg/kg in [1] was determined as 65.9%; in [2], 100%; in [4] it was 88.6%; in data set [7], 81.5%; in data set [15], 77.1%. Also, the Activity entry (in the data set with Mus musculus; in data set [9]) was “Non-Toxic” each time. In addition, the Drug uptake entry in [3] was “Not Active”; in [5], “Active”; in [8], “Active”; in data set [10] it was “Not Active”; in data set [11], “Not Active”; in data set [12], “Active”. The Drug uptake entry was “Not Active” in data set [13], “Active” in data set [16], “Active” in data set [18] and “Active” in data set [19]. In addition, the Flu intensity in data set [14] was 2 RU.
